The subject of data set [1] is Rattus norvegicus. Nature of the data set: Dose normalized AUC in rat at 1 mg/kg, po. Also on record: dose 1 mg/kg, route oral. To be noted: in vivo. The data set is classed as ADME, organism-based. The method, boiled down: (§1)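 Rat PK after 1 mg/kg po and 0.1 mg/kg iv. Cmax and AUC normalized to a 1 mg/kg dose.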
For data set [2], the target named is Prostaglandin E2 receptor EP4 subtype (Rattus norvegicus, UniProt P43114). Nature of the data set: Agonist activity at rat EP4 receptor expressed in CHO cells assessed as cAMP production after 10 mins by radioimmunoassay. The data set is classed as functional, cell-based. Summed up: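 CHO cells expressing rat EP4 seeded at 1×10^5 cells/well and grown 2 days. Washed with MEM, then 10 min at 37 °C in MEM with 2 µM diclofenac. Preincubated 10 min at 37 °C in assay medium with 1% BSA. Test compound added, 10 min at 37 °C. Stopped with ice-cold 10% trichloroacetic acid. cAMP measured by radioimmunoassay.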
(In general: Cyclic AMP is a second messenger, typically raised through Gs and lowered through Gi signalling.)

In data set [3] the test system is Rattus norvegicus. Nature of the data set: Dose normalized cmax in rat at 1 mg/kg, po. The data set is classed as ADME, organism-based. More on the design: dose 1 mg/kg, route oral. To be noted: in vivo. Summed up:
as §1

In data set [4] the test system is Rattus norvegicus. Nature of the data set: Inhibition of LPS induced TNF-alpha production in po dosed Sprague-Dawley rat administered 30 mins before LPS challenge measured after 90 mins by ELISA. The data set is classed as functional. The method, boiled down: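 Seven-week-old Sprague–Dawley rats dosed orally with compound in sterile saline containing 20% HP-β-CD. LPS (1 mg/mL in sterile saline) given iv at 10 µg/2 mL/kg 30 min later. Blood drawn by aortic puncture into heparinized syringes 90 min after LPS. Plasma taken after centrifugation at 4 °C and frozen. Result given as ED50.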
In general terms: An ELISA detects its analyte on a solid surface through an enzyme-linked reagent.

Data set [5] can be described thus: Volume of distribution at steady state in rat at 0.1 mg/kg, iv and 1 mg/kg, po. The class given is ADME, organism-based. Conditions: in vivo, read-out: Vdss. Summed up:
(§2)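 Rat pharmacokinetics measured after 1 mg/kg po and 0.1 mg/kg iv dosing.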

Data set [6] in a line: Oral bioavailability in rat at 1 mg/kg. The class given is ADME, organism-based. Conditions: in vivo.
The target in data set [7] is Prostaglandin E2 receptor EP2 subtype (Mus musculus, UniProt Q62053). Nature of the data set: Displacement of [3H]-PGE2 from mouse EP2 receptor expressed in CHO cells after 60 mins by liquid scintillation counter. The data set is classed as cell-based. The method, boiled down:
(§3)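 Membranes from CHO cells stably expressing mouse EP1–4, incubated with 2.5 nM [³H]PGE₂ and test compound at various concentrations in 10 mM KH₂PO₄–KOH, 1 mM EDTA, 10 mM MgCl₂, 0.1 mM NaCl, pH 6.0. Incubated 25 °C, 60 min (EP1: 20 min). Filtration on GF/B, ice-cold buffer wash, scintillation counting. Nonspecific binding with excess unlabeled PGE₂. IC50 from regression curve; Ki = IC50/(1+[L]/Kd).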
Background: Loss of bound radioactivity is the signal in a displacement assay; it reports binding, not function.

The target of data set [8] is T1, Prostaglandin E2 receptor EP1 subtype (Mus musculus, UniProt P35375).
T1 sequence (P35375 whole entry): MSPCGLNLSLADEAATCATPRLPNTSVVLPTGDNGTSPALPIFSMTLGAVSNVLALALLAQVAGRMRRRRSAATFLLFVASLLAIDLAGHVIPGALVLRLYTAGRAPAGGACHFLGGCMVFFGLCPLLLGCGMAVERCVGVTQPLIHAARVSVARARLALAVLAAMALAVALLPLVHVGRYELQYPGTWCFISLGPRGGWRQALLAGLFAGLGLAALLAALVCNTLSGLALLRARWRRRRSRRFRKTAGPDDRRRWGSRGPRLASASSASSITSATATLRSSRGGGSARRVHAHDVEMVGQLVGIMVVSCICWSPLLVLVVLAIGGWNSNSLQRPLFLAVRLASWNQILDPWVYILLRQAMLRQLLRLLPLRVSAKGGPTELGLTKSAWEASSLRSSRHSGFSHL
As to the kind of experiment: Displacement of [3H]-PGE2 from mouse EP1 receptor expressed in CHO cells after 20 mins by liquid scintillation counter. The data set is classed as cell-based. The method, boiled down: as §3

Data set [9] can be described thus: Total clearance rat at 0.1 mg/kg, iv and 1 mg/kg, po. The class given is ADME, organism-based. To be noted: in vivo. Summed up:
as §2

The target of data set [10] is T2, Prostaglandin E2 receptor EP3 subtype (Mus musculus, UniProt P30557).
T2 sequence (P30557 whole entry): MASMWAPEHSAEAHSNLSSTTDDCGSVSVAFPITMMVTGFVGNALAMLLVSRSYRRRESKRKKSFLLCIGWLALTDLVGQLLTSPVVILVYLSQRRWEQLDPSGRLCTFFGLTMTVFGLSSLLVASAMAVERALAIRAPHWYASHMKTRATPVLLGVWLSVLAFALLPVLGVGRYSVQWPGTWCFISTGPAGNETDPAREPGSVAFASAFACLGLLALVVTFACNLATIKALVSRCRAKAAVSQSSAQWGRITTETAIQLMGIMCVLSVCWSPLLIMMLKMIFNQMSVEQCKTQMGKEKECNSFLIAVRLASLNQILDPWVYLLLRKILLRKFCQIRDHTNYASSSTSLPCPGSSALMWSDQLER
Nature of the data set: Displacement of [3H]-PGE2 from mouse EP3 receptor expressed in CHO cells after 60 mins by liquid scintillation counter. The data set is classed as cell-based. The method, boiled down:
as §3

In data set [11] the target is Prostaglandin E2 receptor EP4 subtype (Mus musculus, UniProt P32240). As to the kind of experiment: Displacement of [3H]-PGE2 from mouse EP4 receptor expressed in CHO cells after 60 mins by liquid scintillation counter. The class given is cell-based. The method, boiled down:
as §3

Data set [12] in a line: Cmax in rat at 0.1 mg/kg, iv and 1 mg/kg, po. The data set is classed as ADME, organism-based. To be noted: in vivo. Summed up:
as §2

Data set [13] is described as follows: AUC in rat at 0.1 mg/kg, iv and 1 mg/kg, po. The data set is classed as ADME, organism-based. Conditions: plasma. Summed up:
as §2

Structures are written as SMILES.

Sequence of Prostaglandin E2 receptor EP4 subtype (Mus musculus, UniProt P32240) (P32240 whole entry): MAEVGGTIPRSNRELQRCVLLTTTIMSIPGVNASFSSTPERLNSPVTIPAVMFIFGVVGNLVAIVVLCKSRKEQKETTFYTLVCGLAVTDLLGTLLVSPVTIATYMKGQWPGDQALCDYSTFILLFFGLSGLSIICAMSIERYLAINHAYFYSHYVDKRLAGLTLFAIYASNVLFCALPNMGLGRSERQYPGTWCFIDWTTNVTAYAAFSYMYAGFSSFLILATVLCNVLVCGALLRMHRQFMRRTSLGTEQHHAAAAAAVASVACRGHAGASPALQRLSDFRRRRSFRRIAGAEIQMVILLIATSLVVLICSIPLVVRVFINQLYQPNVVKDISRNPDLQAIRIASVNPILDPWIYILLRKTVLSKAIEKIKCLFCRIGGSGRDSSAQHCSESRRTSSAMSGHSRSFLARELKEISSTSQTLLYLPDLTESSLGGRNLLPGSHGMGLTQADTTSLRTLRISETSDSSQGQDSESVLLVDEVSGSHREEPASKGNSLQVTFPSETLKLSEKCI
Sequence of Prostaglandin E2 receptor EP2 subtype (Q62053 whole entry): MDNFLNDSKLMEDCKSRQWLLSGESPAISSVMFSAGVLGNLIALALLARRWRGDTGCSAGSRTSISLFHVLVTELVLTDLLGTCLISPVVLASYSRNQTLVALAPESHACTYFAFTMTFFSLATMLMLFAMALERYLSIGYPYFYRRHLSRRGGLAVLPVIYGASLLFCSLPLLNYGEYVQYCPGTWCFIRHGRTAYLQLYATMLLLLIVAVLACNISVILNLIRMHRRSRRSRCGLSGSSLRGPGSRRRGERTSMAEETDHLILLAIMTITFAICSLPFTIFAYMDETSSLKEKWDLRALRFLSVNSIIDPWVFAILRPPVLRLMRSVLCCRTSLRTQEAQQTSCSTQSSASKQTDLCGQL
Sequence of Prostaglandin E2 receptor EP4 subtype (Rattus norvegicus, UniProt P43114) (P43114 whole entry): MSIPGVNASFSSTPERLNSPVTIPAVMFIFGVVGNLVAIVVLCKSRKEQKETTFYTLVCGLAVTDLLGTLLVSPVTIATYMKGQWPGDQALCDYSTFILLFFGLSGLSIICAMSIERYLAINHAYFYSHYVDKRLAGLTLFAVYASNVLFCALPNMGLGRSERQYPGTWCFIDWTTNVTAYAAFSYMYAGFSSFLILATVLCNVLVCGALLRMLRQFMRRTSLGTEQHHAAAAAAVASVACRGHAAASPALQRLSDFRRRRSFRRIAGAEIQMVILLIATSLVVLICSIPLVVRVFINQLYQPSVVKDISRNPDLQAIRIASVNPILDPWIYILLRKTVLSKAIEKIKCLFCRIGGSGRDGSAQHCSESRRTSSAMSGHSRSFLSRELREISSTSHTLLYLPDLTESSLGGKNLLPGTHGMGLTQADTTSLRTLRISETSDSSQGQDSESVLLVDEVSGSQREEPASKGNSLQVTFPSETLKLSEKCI

For `COCc1cccc(C[C@H](O)/C=C/[C@H]2CCC(=O)N2CCCCCCC(=O)O)c1`, the AUC/dose in the data set on Rattus norvegicus [1] was found to be 6.4 ng·h/mL. In addition, the EC50 (usually the concentration that produces a half-maximal response) in data set [2] is 15 nM. Further, the Cmax/dose in the data set on Rattus norvegicus [3] was 1.6 ng/mL. Further, the ED50 (usually the dose that gives a 50% effect, or the effect in half of the subjects) with Rattus norvegicus [4] worked out at 1 mg/kg. Also, in [5], the Vd amounted to 0.386 L/kg. Further, in [6], the bioavailability – broadly, dose-corrected exposure relative to a reference, in per cent – worked out at 1.2%. Moreover, the Ki (as a rule, a dissociation constant, usually derived from enzyme kinetics or from competition with a known ligand) in data set [7] was greater than 10000 nM; in data set [8], greater than 10000 nM; in [10], greater than 10000 nM; in [11] it was 10 nM. In addition, the clearance in data set [9] came out at 35 mL/min/kg.

For the molecule `Cc1cccc(C[C@H](O)/C=C/[C@H]2COC(=O)N2CCSCCCC(=O)O)c1`, in [12], the peak level (Cmax) was 5.4 ng/mL. In addition, the concentration for a half-maximal effect (EC50) in [2] was determined as 33 nM. In the data set with Rattus norvegicus [4], this molecule registered an ED50 greater than 1 mg/kg. Also, the Vd in data set [5] came out at 0.291 L/kg. In [13], the AUC (usually concentration integrated over time) came out at 16.1 ng·h/mL. The molecule also gave a bioavailability in data set [6] of 4.5%. The Ki was greater than 10000 nM in data set [7], 4400 nM in data set [8], 2800 nM in [10] and 2.5 nM in data set [11]. In [9], this molecule had a clearance of 47 mL/min/kg.

Regarding `CCc1cccc(C[C@H](O)/C=C/[C@H]2CSC(=O)N2CCSCCCC(=O)O)c1`, the Cmax (commonly the highest concentration seen after dosing) in [12] came out at 10.4 ng/mL. Besides, the 50% effective concentration (EC50) in data set [2] was 1.9 nM. In the data set on Rattus norvegicus [4], this molecule yielded an ED50 of 1 mg/kg. Moreover, in [5], the Vd was 0.538 L/kg. In [13], this molecule gave an AUC of 19.5 ng·h/mL. The same molecule showed a bioavailability in data set [6] of 8.6%. For the same molecule, the inhibition constant (Ki) in data set [7] is greater than 10000 nM; in [8], 4600 nM; in [10], 65 nM; in data set [11] it was 0.88 nM. Further, the clearance in data set [9] worked out at 75 mL/min/kg.

`COCc1cccc(C[C@H](O)/C=C/[C@H]2CCC(=S)N2CCCCCCC(=O)O)c1`: the highest level in [12] (Cmax) was 6.5 ng/mL. Moreover, the 50% effective concentration (EC50) in data set [2] amounted to 7.3 nM. In the data set with Rattus norvegicus [4], the ED50 was 3 mg/kg. For the same molecule, the Vd in data set [5] came out at 0.53 L/kg. Besides, the exposure (AUC) in [13] was determined as 20.6 ng·h/mL. Besides, in [6], the bioavailability worked out at 12.3%. The inhibition constant Ki was 1400 nM in data set [7], greater than 10000 nM in data set [8], 6300 nM in data set [10] and 2 nM in [11]. Also, in [9], the clearance amounted to 102 mL/min/kg.

On to `Cc1cccc(C[C@H](O)/C=C/[C@H]2CCC(=S)N2CCSCCCC(=O)O)c1`, for which, in data set [12], the Cmax worked out at 3.4 ng/mL. Moreover, the EC50 in [2] is 7.7 nM. This molecule also displayed an ED50 in the data set with Rattus norvegicus [4] of 1 mg/kg. In data set [5], the Vd is 1.76 L/kg. This molecule also registered an exposure (AUC) in data set [13] of 29.9 ng·h/mL. The bioavailability in data set [6] was 9.8%. In addition, the Ki in [7] was 1700 nM; in [8] it was 2800 nM; in [10] it was 980 nM; in data set [11] it was 0.5 nM. The clearance in data set [9] amounted to 61 mL/min/kg.
